Reference: paper PMC3286645 (Carbohydrate Research, 2011)
Like-named read-outs stand apart in the source and are kept apart here. Blank lines part the entries; values can stand above or below the molecule they belong to.

Columns and labels:
HaCaT cells = assay: MTS cell viability assay in HaCaT cells; assay type: cell-based, human
[1] = Thermogravimetric analysis; assay type: physicochemical; conditions: TGA; for Temperature of solvent loss: 10 °C/min under nitrogen; for Number of water molecules: from weight loss; for Percent weight loss: solvent loss
In short: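 Instrument calibrated with indium and aluminum. 2.5 mg to 4.5 mg of each test compound in an alumina crucible, heated from 25 °C to 200 °C at 10 °C/min under nitrogen flowing at 2 mL/min; weight loss recorded against temperature.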

Jurkat cells [2] = assay: MTS cell viability assay in Jurkat cells; assay type: cell-based
Hs27 cells = assay: MTS cell viability assay in Hs27 cells; assay type: cell-based
[3] = Solubility of stock solutions in DMSO and in cell culture medium; assay type: physicochemical; conditions: 100 mM stock solution in dimethyl sulfoxide
In short: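 Test compounds and the octylthioglucoside reference were each made up as 100 mM stocks in DMSO. Solubility was judged by eye. An aliquot of each stock was added to cell culture medium, vortexed for 5 sec, centrifuged at 1,400 rpm for 1 min, and checked for precipitate. Stocks that precipitated were diluted further before cytotoxicity testing.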

[4] = Differential scanning calorimetry; assay type: physicochemical; conditions: DSC; for Mp (transition from solid crystalline phase to liquid crystalline phase): first phase transition; for Cp (clearing point): liquid crystalline phase to liquid melt phase
In short: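 Dry test compounds kept under vacuum against moisture uptake; 1.0 to 1.5 mg weighed into Tzero aluminum pans sealed with hermetic lids, empty sealed pan as reference. Instrument calibrated with indium for temperature and enthalpy. Scanned 20°C to 250°C at 2.5°C/min; phase transitions taken from the thermograms.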

[5] = cited from earlier work
Jurkat cells [6] = assay: Apoptosis assay; assay type: cell-based
[7] = HaCaT cells, MTS assay, 20 h exposure
[8] = Jurkat cells, MTS assay, 20 h exposure
[9] = Hs27 cells, MTS assay, 20 h exposure

SMILES: CCCCCCCCCCO[C@@H]1OC[C@@H](O)[C@H](O)[C@H]1O [Compound 9c, Decyl β-D-xylopyranoside]
toxicity (cell viability) in words (HaCaT cells; [7]): moderate toxicity
Decomposition Temperature [1]: 277.2 ± 11.5 °C
Temperature of solvent loss [1]: 96.63 ± 0.44 °C
Number of water molecules [1]: 0.5
Percent weight loss [1]: 2.69±0.07%
toxicity (cell viability) in words (Jurkat cells [2]; [8]): moderate toxicity
toxicity (cell viability) in words (Hs27 cells; [9]): moderate toxicity

SMILES: CCCCCCCCS[C@@H]1O[C@H](CO)[C@@H](O)[C@H](O)[C@H]1O [OTG, octylthioglucoside, reference compound]
solubility in DMSO [3]: readily soluble
toxicity (cell viability) in words (Jurkat cells [2]; [8]): moderate toxicity
toxicity (cell viability) in words (Hs27 cells; [9]): moderate toxicity

SMILES: CCCCCCCCO[C@@H]1OC[C@@H](O)[C@H](O)[C@H]1O [Compound 9b, Octyl β-D-xylopyranoside]
toxicity (cell viability) in words (HaCaT cells; [7]): moderate toxicity
Decomposition Temperature [1]: 267.1 ± 9.15 °C
Temperature of solvent loss [1]: 85.32 ± 0.55 °C
Number of water molecules [1]: 0.5
Percent weight loss [1]: 2.35±0.91%
Mp (transition from solid crystalline phase to liquid crystalline phase) [4]: 72.5 °C
Cp (clearing point) [4]: 99.4 °C
toxicity (cell viability) in words (Jurkat cells [2]; [8]): moderate toxicity
Cp (clearing point) ([5]; reported previously ref 23): 96.9 °C
Mp (transition from solid crystalline phase to liquid crystalline phase) ([5]; reported previously ref 23): 64.5 °C
Cp (clearing point) ([5]; reported previously ref 24): 103.3 °C
Mp (transition from solid crystalline phase to liquid crystalline phase) ([5]; reported previously ref 24): 67.5 °C
toxicity (cell viability) in words (Hs27 cells; [9]): moderate toxicity

SMILES: CCCCCCO[C@@H]1OC[C@@H](O)[C@H](O)[C@H]1O [Compound 9a, Hexyl β-D-xylopyranoside]
Decomposition Temperature [1]: 262.8 ± 4.34 °C
Temperature of solvent loss [1]: 81.74 ± 0.41 °C
Number of water molecules [1]: 0.4
Percent weight loss [1]: 2.50±0.66%

SMILES: O[C@@H]1[C@@H](O)[C@H](OCCC(F)(F)C(F)(F)C(F)(F)C(F)(F)C(F)(F)C(F)(F)F)OC[C@H]1O [Compound 9g, 3,3,4,4,5,5,6,6,7,7,8,8,8-Tridecafluorooctyl β-D-xylopyranoside]
mode of cell death (Jurkat cells [6]): apoptosis and not necrosis
toxicity (cell viability) in words (HaCaT cells): moderate toxicity
Temperature of solvent loss [1]: 50.57 ± 1.64 °C
Number of water molecules [1]: 0.9
Percent weight loss [1]: 2.64±0.83%
Mp (transition from solid crystalline phase to liquid crystalline phase) [4]: 105.1 °C
Cp (clearing point) [4]: 147.0 °C
toxicity (cell viability) in words (Jurkat cells [2]): moderate toxicity
toxicity (cell viability) in words (Hs27 cells): moderate toxicity

The next lines start with the values.

Temperature of solvent loss [1]: 103.4 ± 1.95 °C
Number of water molecules [1]: 0.3
Percent weight loss [1]: 1.24±0.49%
SMILES: CCCCCCCCCCCCCCCCO[C@@H]1OC[C@@H](O)[C@H](O)[C@H]1O [Compound 9f, Hexadecyl β-D-xylopyranoside]

Decomposition Temperature [1]: 294.8 ± 7.15 °C
Temperature of solvent loss [1]: 100.1 ± 2.93 °C
Number of water molecules [1]: 0.5
Percent weight loss [1]: 1.87±1.08%
SMILES: CCCCCCCCCCCCCCO[C@@H]1OC[C@@H](O)[C@H](O)[C@H]1O [Compound 9e, Tetradecyl β-D-xylopyranoside]

Decomposition Temperature [1]: 290.4 ± 10.5 °C
Temperature of solvent loss [1]: 86.35 ± 0.98 °C
Number of water molecules [1]: 0.3
Percent weight loss [1]: 1.56±0.09%
SMILES: CCCCCCCCCCCCO[C@@H]1OC[C@@H](O)[C@H](O)[C@H]1O [Compound 9d, Dodecyl β-D-xylopyranoside]
